# Test results published in article PMC4716540 (British Journal of Cancer, 2015).
# “And” between values parts separate entries of the source, which are not always exact repeats. Equal entries are not always repeated.
# Columns and labels:
# [1] = tested on: primary myeloma cells; conditions: in the presence of bone marrow stromal cells; ref Juliger et al, 2008; cited from earlier work
# [2] = Plasma pharmacokinetics of KW-2478; type: in vivo, human
# [3] = tested on: Hsp70 in peripheral blood mononuclear cells (PBMCs); experiment: Hsp70 levels in PBMCs by western blot as biomarker for Hsp90 inhibition; type: in vivo, human
# In short: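 Patients with relapsed/refractory B-cell malignancies received the test compound by 1-h IV infusion on days 1–5 of a 14-day cycle (cohorts 14–176 mg m⁻², 3+3 design). Hsp70 was measured by western blot at an independent central laboratory, as change from baseline, and summarised descriptively by dose level.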
# [4] = tested on: in vitro and in vivo models, including primary MM patient samples; conditions: ref Nakashima et al, 2010, Ishii et al, 2012; cited from earlier work
# [5] = tested on: relapsed/refractory MM and NHL; experiment: Tumour response by standard criteria for MM and NHL; type: in vivo, human; conditions: for Duration of sustained SD: one patient
# In short: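 Best tumour response was assessed over all cycles of single-agent treatment. The agent was given by 1-h IV infusion on days 1–5 of each 14-day cycle, at 14–176 mg m⁻². Treatment continued for up to 12 months or until progression, unacceptable toxicity or withdrawal. Intrapatient escalation was allowed after at least two cycles. Chemotherapy, radiotherapy and corticosteroids were excluded. Responses were summarised descriptively by dose level.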
# [6] = 14 mg m^–2 iv, day 1, n=3, mean±s.d.
# [7] = 14 mg m^–2 iv, day 5, n=3, mean±s.d.
# [8] = 28 mg m^–2 iv, day 1, n=3, mean±s.d.
# [9] = 28 mg m^–2 iv, day 5, n=3, mean±s.d.
# [10] = 47 mg m^–2 iv, day 1, n=3, mean±s.d.
# [11] = 47 mg m^–2 iv, day 5, n=2, mean±s.d.
# [12] = 71 mg m^–2 iv, day 1, n=3, mean±s.d.
# [13] = 71 mg m^–2 iv, day 5, n=2, mean±s.d.
# [14] = 99 mg m^–2 iv, day 1, n=3, mean±s.d.
# [15] = 99 mg m^–2 iv, day 5, n=3, mean±s.d.
# [16] = 132 mg m^–2 iv, day 1, n=6, mean±s.d.
# [17] = 132 mg m^–2 iv, day 5, n=6, mean±s.d.
# [18] = 176 mg m^–2 iv, day 1, n=6, mean±s.d.
# [19] = 176 mg m^–2 iv, day 5, n=5, mean±s.d.
# [20] = 25 evaluable patients, all doses
structure (smiles),measurement,setting,value
CCc1c(O)cc(O)c(C(=O)c2ccc(OCCN3CCOCC3)c(OC)c2)c1CC(=O)N(CCOC)CCOC [KW-2478],Activity against primary myeloma cells,[1],retained
same,AUC0–t,[2]; [6],819±403 ng h^–1 ml^–1
same,AUC0–∞,[2]; [6],992±497 ng h^–1 ml^–1
same,CL (total plasma clearance),[2]; [6],28.9±11.1 l h^–1
same,Cmax,[2]; [6],645±306 ng ml^–1
same,kel (elimination rate constant),[2]; [6],0.11 ± 0.01 h⁻¹
same,t½ (terminal half-life),[2]; [6],6.05 ± 0.37 h
same,AUC0–t,[2]; [7],844±445 ng h^–1 ml^–1
same,Cmax,[2]; [7],656±342 ng ml^–1
same,AUC0–t,[2]; [8],1935±848 ng h^–1 ml^–1
same,AUC0–∞,[2]; [8],2353±1117 ng h^–1 ml^–1
same,CL (total plasma clearance),[2]; [8],23.1±15.9 l h^–1
same,Cmax,[2]; [8],1620±556 ng ml^–1
same,kel (elimination rate constant),[2]; [8],0.11 ± 0.02 h⁻¹
same,t½ (terminal half-life),[2]; [8],6.48 ± 0.96 h
same,AUC0–t,[2]; [9],1639±768 ng h^–1 ml^–1
same,Cmax,[2]; [9],1320±531 ng ml^–1
same,AUC0–t,[2]; [10],2325±652 ng h^–1 ml^–1
same,AUC0–∞,[2]; [10],2758±891 ng h^–1 ml^–1
same,CL (total plasma clearance),[2]; [10],34.9±8.35 l h^–1
same,Cmax,[2]; [10],1990±236 ng ml^–1
same,kel (elimination rate constant),[2]; [10],0.11 ± 0.01 h⁻¹
same,t½ (terminal half-life),[2]; [10],6.60 ± 0.69 h
same,AUC0–t,[2]; [11],2334±532 ng h^–1 ml^–1
same,Cmax,[2]; [11],1705±785 ng ml^–1
same,AUC0–t,[2]; [12],2798±432 ng h^–1 ml^–1
same,AUC0–∞,[2]; [12],3197±400 ng h^–1 ml^–1
same,CL (total plasma clearance),[2]; [12],43.0±6.80 l h^–1
same,Cmax,[2]; [12],2620±585 ng ml^–1
same,kel (elimination rate constant),[2]; [12],0.11 ± 0.02 h⁻¹
same,t½ (terminal half-life),[2]; [12],6.29 ± 0.93 h
same,AUC0–t,[2]; [13],3681±497 ng h^–1 ml^–1
same,Cmax,[2]; [13],2675±49.5 ng ml^–1
same,AUC0–t,[2]; [14],4220±1251 ng h^–1 ml^–1
same,AUC0–∞,[2]; [14],4826±1504 ng h^–1 ml^–1
same,CL (total plasma clearance),[2]; [14],42.7±12.5 l h^–1
same,Cmax,[2]; [14],3400±876 ng ml^–1
same,kel (elimination rate constant),[2]; [14],0.12 ± 0.003 h⁻¹
same,t½ (terminal half-life),[2]; [14],5.83 ± 0.14 h
same,AUC0–t,[2]; [15],3673±932 ng h^–1 ml^–1
same,Cmax,[2]; [15],2977±610 ng ml^–1
same,AUC0–t,[2]; [16],6910±1864 ng h^–1 ml^–1
same,CL (total plasma clearance),[2]; [16],35.0±9.99 l h^–1
same,Cmax,[2]; [16],5410±1622 ng ml^–1
same,kel (elimination rate constant),[2]; [16],0.12 ± 0.01 h⁻¹
same,t½ (terminal half-life),[2]; [16],5.71 ± 0.61 h
same,AUC0–t,[2]; [17],7262±1331 ng h^–1 ml^–1
same,Cmax,[2]; [17],5972±940 ng ml^–1
same,CL (total plasma clearance),[2]; [18],32.8±10.7 l h^–1
same,Cmax,[2]; [18],6838±1961 ng ml^–1
same,kel (elimination rate constant),[2]; [18],0.13 ± 0.01 h⁻¹
same,t½ (terminal half-life),[2]; [18],5.43 ± 0.39 h
same,AUC0–t,[2]; [19],8355±2496 ng h^–1 ml^–1
same,Cmax,[2]; [19],6062±1411 ng ml^–1
same,"Mean t½, range across dose levels",[2]; 14–176 mg m^–2,5.4 to 6.6 h
same,"Total CL, range of means across dose levels",[2]; 14–176 mg m^–2,23.1–43.0 l h^–1
same,Manner of plasma concentration decline,"[2]; after end of infusion, rapid distribution phase and slower elimination phase",biphasic
same,Mean Cmax and AUC values in relation to dose,[2]; days 1 and 5,increased linearly in relation to dose
same,"Accumulation from days 1 to 5 (Cmax, AUC)",[2]; once daily days 1–5,no relevant accumulation
same,Terminal half-life,"[2]; plasma, iv infusion over 1 h",~6 h
same,Hsp70 induction above baseline in PBMCs,"[3]; doses ⩾71 mg m^–2, 8 h after dosing on days 1 and 5",≥ 25%
same,Doses at which Hsp70 levels in PBMCs increased (target inhibition inferred),[3]; western blot,≥ 71 mg m^–2
same,Antitumour activity,[4],potent antitumour activity
same,"Progressive disease, MM patients",[5]; 21 evaluable MM patients,4.8%
same,"Stable disease (SD), MM patients",[5]; 21 evaluable MM patients,95.2%
same,Evaluable patients with stable disease (disease stabilisation rate),[5]; [20],96%
same,Overall disease control rate,[5]; [20],96.0%
same,Patients with SD lasting ⩾3 months,[5]; all doses,Eight
same,Patients with SD lasting ⩾6 months (free of disease progression),[5]; all doses,five
same,Complete or partial responses,[5]; best tumour response over all cycles,No patients achieved complete or partial responses
same,"Stable disease (SD), NHL patients",[5]; four evaluable NHL patients,100%
same,Duration of response,"[5]; individual patient, MM, 99 mg m^–2",3.1 months
same,Duration of response,"[5]; individual patient, NHL, 99 mg m^–2",1.5 months
same,Duration of response,"[5]; individual patient, NHL, 176 mg m^–2",1.3 months
same,Duration of response,"[5]; individual patients, MM, 14 mg m^–2",1 months and 1.4 months
same,Duration of response,"[5]; individual patients, MM, 28 mg m^–2",11.3 months and 0.8 months and 1.8 months
same,Duration of response,"[5]; individual patients, MM, 47 mg m^–2",1.3 months and 1 months
same,Duration of response,"[5]; individual patients, MM, 71 mg m^–2",1.1 months and 5.1 months
same,Duration of response,"[5]; individual patients, MM, 132 mg m^–2",1.4 months and 8.8 months and 12.9 months
same,Duration of response,"[5]; individual patients, MM, 176 mg m^–2",3.5 months and 1.3 months and 11.9 months and 2 months
same,Duration of response,"[5]; individual patients, NHL, 132 mg m^–2",1.4 months and 8.2 months
same,Duration of sustained SD,[5]; 132 mg m^–2 cohort,12.9 months
same,Duration of sustained SD,[5]; 176 mg m^–2 cohort,11.9 months
